Source: ChEMBL document CHEMBL3865790, “2-(Phenylsulfonyl)quinoline N-hydroxyacrylamides as potent anticancer agents inhibiting histone deacetylase” (Eur J Med Chem, 2016)
pIC50: −log10 of the molar value. Active and inactive are the calls of the source. The calls are words filed in the database; no cut-off is given here.

Legend:
[1] = Antiproliferative activity against human HCT116 cells after 48 hrs by SRB assay; format: functional, HCT-116
In short: (§1)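 Cells grown in RPMI 1640 with 10% FBS and antibiotics, then seeded in medium with 5% FBS. A T0 plate was fixed with 10% TCA at 24 h. Remaining cells were exposed to compound or DMSO for 48 h, TCA-fixed, and stained with 0.4% SRB in 1% acetic acid. Dye was solubilized in 10 mM Trizma base and read at 515 nm.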

[2] = Antiproliferative activity against human PC3 cells after 48 hrs by SRB assay; format: functional, PC-3; in short: as §1
[3] = Antiproliferative activity against human A549 cells after 48 hrs by SRB assay; format: functional; in short: as §1
[4] = Antiproliferative activity against human HL60 cells after 48 hrs by SRB assay; format: functional, HL-60; in short: as §1
PC-3 = details: Homo sapiens, at 0.3 µM
HCT-116 [5] = details: Homo sapiens, at 0.3 µM
[6] = biological target: T1, Protein deacetylase HDAC6 (Homo sapiens, UniProt Q9UBN7); assay: Inhibition of full length recombinant human HDAC6 expressed in baculovirus expression system assessed as release of 7-amino-4-methylcoumarin by fluorogenic assay
T1 sequence (Q9UBN7 whole entry): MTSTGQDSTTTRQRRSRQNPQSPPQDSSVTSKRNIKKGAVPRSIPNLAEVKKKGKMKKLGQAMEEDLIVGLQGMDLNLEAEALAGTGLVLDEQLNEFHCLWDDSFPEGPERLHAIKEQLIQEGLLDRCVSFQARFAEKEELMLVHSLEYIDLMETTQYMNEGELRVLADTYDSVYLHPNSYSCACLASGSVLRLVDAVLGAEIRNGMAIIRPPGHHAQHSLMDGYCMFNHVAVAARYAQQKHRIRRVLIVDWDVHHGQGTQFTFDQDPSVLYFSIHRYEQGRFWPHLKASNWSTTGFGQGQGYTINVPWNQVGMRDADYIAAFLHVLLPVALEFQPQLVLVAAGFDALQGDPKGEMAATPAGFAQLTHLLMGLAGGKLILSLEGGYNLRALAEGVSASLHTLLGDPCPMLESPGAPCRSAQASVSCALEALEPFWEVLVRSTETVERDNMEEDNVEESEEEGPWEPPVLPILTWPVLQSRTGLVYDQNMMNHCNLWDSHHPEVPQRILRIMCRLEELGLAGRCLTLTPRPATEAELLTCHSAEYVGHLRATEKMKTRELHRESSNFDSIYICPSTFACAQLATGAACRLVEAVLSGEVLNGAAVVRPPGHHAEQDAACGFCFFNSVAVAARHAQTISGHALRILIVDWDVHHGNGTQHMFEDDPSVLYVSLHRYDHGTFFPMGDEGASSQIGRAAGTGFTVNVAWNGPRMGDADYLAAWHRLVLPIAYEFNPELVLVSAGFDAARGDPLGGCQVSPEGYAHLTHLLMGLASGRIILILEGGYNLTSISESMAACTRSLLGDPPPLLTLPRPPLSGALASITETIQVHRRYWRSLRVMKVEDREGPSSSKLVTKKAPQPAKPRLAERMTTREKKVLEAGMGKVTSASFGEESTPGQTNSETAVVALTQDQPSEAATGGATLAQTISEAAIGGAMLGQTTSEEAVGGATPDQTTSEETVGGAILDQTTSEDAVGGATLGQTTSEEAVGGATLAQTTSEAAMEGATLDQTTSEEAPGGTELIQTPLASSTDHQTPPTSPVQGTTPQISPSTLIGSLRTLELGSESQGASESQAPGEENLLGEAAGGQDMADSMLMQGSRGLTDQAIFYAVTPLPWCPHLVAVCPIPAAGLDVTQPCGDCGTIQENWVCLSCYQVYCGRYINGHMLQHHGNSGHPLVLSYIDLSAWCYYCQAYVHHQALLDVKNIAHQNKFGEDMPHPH

Mus musculus [7] = assay: Toxicity in nude mouse xenografted with human HCT116 cells assessed as change in body weight at 200 mg/kg, po qd; format: organism-based, HCT-116; details: in vivo
Histone deacetylase 1 = Histone deacetylase 1 (Homo sapiens, UniProt Q13547); assay: Inhibition of C-terminal His/FLAG-tagged full length recombinant human HDAC1 expressed in baculovirus expression system assessed as release of 7-amino-4-methylcoumarin by fluorogenic assay
Histone deacetylase 1, sequence (Q13547 whole entry): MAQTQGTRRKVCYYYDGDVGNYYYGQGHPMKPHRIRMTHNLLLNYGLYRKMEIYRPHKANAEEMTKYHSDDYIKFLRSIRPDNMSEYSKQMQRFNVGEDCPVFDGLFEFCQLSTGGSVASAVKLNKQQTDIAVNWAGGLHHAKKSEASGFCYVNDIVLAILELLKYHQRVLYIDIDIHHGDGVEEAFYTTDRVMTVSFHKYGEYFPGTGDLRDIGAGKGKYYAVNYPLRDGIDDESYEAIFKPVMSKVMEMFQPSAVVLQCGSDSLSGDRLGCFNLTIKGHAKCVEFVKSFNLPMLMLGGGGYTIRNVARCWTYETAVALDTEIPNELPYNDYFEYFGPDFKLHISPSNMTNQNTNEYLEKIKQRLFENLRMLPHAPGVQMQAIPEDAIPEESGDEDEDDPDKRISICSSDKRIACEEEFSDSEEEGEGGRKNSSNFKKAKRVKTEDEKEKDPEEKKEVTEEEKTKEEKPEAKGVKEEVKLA

Histone deacetylase 8 = biological target: T2, Histone deacetylase 8 (Homo sapiens, UniProt Q9BY41); assay: Inhibition of His-tagged full length recombinant human HDAC8 expressed in baculovirus expression system assessed as release of 7-amino-4-methylcoumarin by fluorogenic assay
T2 sequence (Q9BY41 whole entry): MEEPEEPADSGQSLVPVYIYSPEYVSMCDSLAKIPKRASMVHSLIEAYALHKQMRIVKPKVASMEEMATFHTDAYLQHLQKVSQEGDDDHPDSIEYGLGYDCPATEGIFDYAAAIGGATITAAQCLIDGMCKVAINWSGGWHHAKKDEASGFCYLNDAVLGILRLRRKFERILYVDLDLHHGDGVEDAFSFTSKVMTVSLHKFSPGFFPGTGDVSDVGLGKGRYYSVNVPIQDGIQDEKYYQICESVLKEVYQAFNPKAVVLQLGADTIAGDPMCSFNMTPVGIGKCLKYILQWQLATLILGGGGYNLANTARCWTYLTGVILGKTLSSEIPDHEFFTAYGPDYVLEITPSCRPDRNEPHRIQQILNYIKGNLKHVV

Histone deacetylase 2 = Histone deacetylase 2 (Homo sapiens, UniProt Q92769); assay: Inhibition of full length recombinant human HDAC2 expressed in baculovirus expression system assessed as release of 7-amino-4-methylcoumarin by fluorogenic assay
Histone deacetylase 2, sequence (Q92769 whole entry): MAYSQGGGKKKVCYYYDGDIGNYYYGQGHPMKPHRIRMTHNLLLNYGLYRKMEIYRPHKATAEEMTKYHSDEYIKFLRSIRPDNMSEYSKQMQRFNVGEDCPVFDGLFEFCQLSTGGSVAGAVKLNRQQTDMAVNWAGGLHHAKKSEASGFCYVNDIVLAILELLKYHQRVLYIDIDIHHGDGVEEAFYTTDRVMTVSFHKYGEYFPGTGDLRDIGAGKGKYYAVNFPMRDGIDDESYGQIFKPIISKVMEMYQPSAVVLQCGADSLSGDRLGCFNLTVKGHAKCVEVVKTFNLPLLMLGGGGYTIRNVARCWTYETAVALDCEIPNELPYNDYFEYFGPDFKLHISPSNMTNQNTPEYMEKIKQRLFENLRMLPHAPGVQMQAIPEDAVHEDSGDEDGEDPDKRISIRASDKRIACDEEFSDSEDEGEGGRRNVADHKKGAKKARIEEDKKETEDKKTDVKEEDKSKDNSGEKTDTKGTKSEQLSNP

Mus musculus [8] = assay: Toxicity in nude mouse xenografted with human HCT116 cells assessed as change in body weight at 50 to 100 mg/kg, po qd; format: organism-based, HCT-116; details: in vivo
[9] = Antitumor activity against human HCT116 cells xenografted in nude mouse assessed as tumor growth inhibition at 50 mg/kg, po qd; format: functional; details: HCT-116, po, read-out: TGI
In short: (§2)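 Male nude mice, 8 weeks old, implanted s.c. in the right flank with 1 x 10^7 log-phase HCT116 cells in PBS. Four groups of 7 received vehicle, 50 or 100 mg/kg test compound, or 200 mg/kg reference p.o. daily to endpoint, dosed at 10 mL/kg scaled to body weight. Tumor volume was taken as (w² × l)/2, and mice were monitored for adverse effects.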

[10] = Antitumor activity against human HCT116 cells xenografted in nude mouse assessed as tumor growth inhibition at 100 mg/kg, po qd; format: functional; details: HCT-116, po, read-out: TGI; in short: as §2
HCT-116 [11] = assay: Antitumor activity in human HCT116 cells xenografted in nude mouse assessed as tumor growth inhibition administered daily through oral route; format: functional, cell-based; in short: as §2

Structure (SMILES) | GI50 ([1]; Homo sapiens, HCT-116, 48 h) | GI50 ([2]; Homo sapiens, PC-3, 48 h) | GI50 ([3]; Homo sapiens, A549, 48 h) | GI50 ([4]; Homo sapiens, HL-60, 48 h) | further results
O=C(/C=C/c1cccc(S(=O)(=O)c2ccccn2)c1)NO | 1480 nM | 2650 nM | 1710 nM | 1980 nM | –
COc1ccc2nc(S(=O)(=O)c3cccc(/C=C/C(=O)NO)c3)ccc2c1 | 240 nM | 280 nM | 350 nM | 720 nM | –
COc1ccc(S(=O)(=O)c2nc3ccccc3cc2/C=C/C(=O)NO)cc1 | > 10000 nM | > 10000 nM | > 10000 nM | > 10000 nM | –
O=C(/C=C/c1ccc(S(=O)(=O)c2ccc3ccccc3n2)cc1)NO | 310 nM | 490 nM | 880 nM | 800 nM | –
COc1ccc(S(=O)(=O)c2ccc3cc(/C=C/C(=O)NO)ccc3n2)cc1 | 1390 nM | 1350 nM | 4750 nM | 1140 nM | –
COc1ccc(S(=O)(=O)c2ccc3ccc(/C=C/C(=O)NO)cc3n2)cc1 | 240 nM | 1010 nM | 1510 nM | 830 nM | –
O=C(/C=C/c1cccc(S(=O)(=O)c2ccc3cc(Cl)ccc3n2)c1)NO | 920 nM | 760 nM | 1010 nM | 1330 nM | –
O=C(/C=C/c1cccc(S(=O)(=O)Nc2ccccc2)c1)NO [BELINOSTAT] | 130 nM | 390 nM | 780 nM | 1090 nM | inhibition (PC-3): Active; inhibition (HCT-116 [5]): Active; pIC50 [6]: 7.30
O=C(CCCCCCC(=O)Nc1ccccc1)NO [VORINOSTAT] | – | – | – | – | Activity (Mus musculus [7]): Non-Toxic; GI50 [1]: 150 nM; GI50 [2]: 730 nM; GI50 [3]: 1020 nM; GI50 [4]: 1740 nM
O=C(/C=C/c1cccc(S(=O)(=O)c2ccc3cccc(F)c3n2)c1)NO | 440 nM | 320 nM | 640 nM | 720 nM | inhibition (PC-3): Active; pIC50 (Histone deacetylase 1): 8.24; inhibition (HCT-116 [5]): Active; pIC50 [6]: 8.23; pIC50 (Histone deacetylase 8): 6.70; pIC50 (Histone deacetylase 2): 7.82
O=C(/C=C/c1cccc(S(=O)(=O)c2ccc3cccc(Cl)c3n2)c1)NO | 1310 nM | 1350 nM | 1420 nM | 2640 nM | –
O=C(/C=C/c1cccc(C(=O)c2ccc3ccccc3n2)c1)NO | 350 nM | 470 nM | 840 nM | 1230 nM | –
O=C(/C=C/c1cccc(S(=O)(=O)c2ccc3ccccc3n2)c1)NO | 80 nM | 150 nM | 270 nM | 290 nM | Activity (Mus musculus [8]): Non-Toxic; inhibition (PC-3): Active; pIC50 (Histone deacetylase 1): 7.85; inhibition (HCT-116 [5]): Active; inhibition in vivo at 50 mg/kg [9]: 32.2%; pIC50 [6]: 7.82; inhibition in vivo at 100 mg/kg [10]: 58.8%; pIC50 (Histone deacetylase 8): 6.89; TGI (HCT-116 [11]): Dose-dependent effect; pIC50 (Histone deacetylase 2): 7.94
COc1ccc(S(=O)(=O)c2ccc3cccc(/C=C/C(=O)NO)c3n2)cc1 | 310 nM | 790 nM | 1320 nM | 1170 nM | –
COc1ccc(S(=O)(=O)c2ccc3c(/C=C/C(=O)NO)cccc3n2)cc1 | > 10000 nM | > 10000 nM | > 10000 nM | > 10000 nM | –
O=C(/C=C/c1ccc(C(=O)c2ccc3ccccc3n2)cc1)NO | 360 nM | 560 nM | 1130 nM | 1150 nM | –
